Results reported in ChEMBL document CHEMBL4390639, “Design, Synthesis, and Biological Evaluation of Novel Allosteric Protein Disulfide Isomerase Inhibitors” (J Med Chem, 2019).
Active and inactive are the calls of the source. No cut-off for these calls is given here.

Experiments:
[1] = molecular target: T1, Protein disulfide-isomerase (Homo sapiens, UniProt P07237); experiment: Inhibition of recombinant human N-terminal His-tagged PDI expressed in Escherichia coli BL21 (DE3) pLysS assessed as reduction in enzyme-mediated bovine insulin aggregation
Target sequence in this assay (P07237 whole entry): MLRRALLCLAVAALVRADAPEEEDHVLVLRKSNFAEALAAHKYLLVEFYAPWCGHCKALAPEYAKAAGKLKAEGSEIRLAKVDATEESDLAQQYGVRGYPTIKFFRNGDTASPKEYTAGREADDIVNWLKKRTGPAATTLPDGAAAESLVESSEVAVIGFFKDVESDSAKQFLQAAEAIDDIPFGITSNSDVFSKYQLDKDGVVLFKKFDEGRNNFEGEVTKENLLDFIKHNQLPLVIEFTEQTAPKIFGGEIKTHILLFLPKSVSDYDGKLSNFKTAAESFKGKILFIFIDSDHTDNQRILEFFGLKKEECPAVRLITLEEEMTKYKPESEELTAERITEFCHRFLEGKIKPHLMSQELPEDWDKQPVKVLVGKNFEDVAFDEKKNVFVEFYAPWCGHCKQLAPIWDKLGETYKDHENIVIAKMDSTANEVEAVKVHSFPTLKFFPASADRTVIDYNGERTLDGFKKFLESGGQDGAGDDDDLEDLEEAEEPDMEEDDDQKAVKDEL

U-87 MG [2] = experiment: Cytotoxicity against human U87MG cells assessed as inhibition of cell growth measured after 72 hrs by MTT assay; type: functional, cell-based, U-87MG ATCC; conditions: Homo sapiens, U-87 MG, 72 h; read-out: IC50
Summary of the method: (§1)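 A172 and NU04 cells were seeded at 4000 cells/well and U87MG at 5000 cells/well, incubated overnight at 37 °C, 5% CO2, then exposed to compound or vehicle for 72 h. MTT (3 mg/mL) was added for 4 h, formazan was dissolved in DMSO, and absorbance was read at 570 nm. IC50 came from nonlinear regression; mean ± SD of at least three experiments.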

A 172 = experiment: Cytotoxicity against human A172 cells assessed as inhibition of cell growth measured after 72 hrs by MTT assay; type: functional, cell-based; conditions: Homo sapiens, A 172, 72 h; read-out: IC50; summary of the method: as §1
[3] = Cytotoxicity against human NU04 cells assessed as inhibition of cell growth measured after 72 hrs by MTT assay; type: functional, cell-based; conditions: Homo sapiens, 72 h; read-out: IC50; summary of the method: as §1
U-87 MG [4] = experiment: Cytotoxicity against human U87MG cells assessed as inhibition of cell proliferation at <IC50 treated for 24 hrs and measured after 10 days by colony formation assay relative to control
[5] = molecular target: T1, Protein disulfide-isomerase; experiment: Inhibition of recombinant human N-terminal His-tagged PDI expressed in Escherichia coli BL21 (DE3) pLysS at 100 uM measured after 1 hr by ANS dye based fluorescence spectra analysis
Summary of the method: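 ANS spectral scan: PDI incubated with 100 μM compounds or matching DMSO in TBS for 1 h at 37 °C. ANS then added and incubated 20 min at 25 °C in the dark. Fluorescence spectrum recorded with excitation 370 nm, emission 400–700 nm.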
Target sequence in this assay (P07237 18-508 limits assumed): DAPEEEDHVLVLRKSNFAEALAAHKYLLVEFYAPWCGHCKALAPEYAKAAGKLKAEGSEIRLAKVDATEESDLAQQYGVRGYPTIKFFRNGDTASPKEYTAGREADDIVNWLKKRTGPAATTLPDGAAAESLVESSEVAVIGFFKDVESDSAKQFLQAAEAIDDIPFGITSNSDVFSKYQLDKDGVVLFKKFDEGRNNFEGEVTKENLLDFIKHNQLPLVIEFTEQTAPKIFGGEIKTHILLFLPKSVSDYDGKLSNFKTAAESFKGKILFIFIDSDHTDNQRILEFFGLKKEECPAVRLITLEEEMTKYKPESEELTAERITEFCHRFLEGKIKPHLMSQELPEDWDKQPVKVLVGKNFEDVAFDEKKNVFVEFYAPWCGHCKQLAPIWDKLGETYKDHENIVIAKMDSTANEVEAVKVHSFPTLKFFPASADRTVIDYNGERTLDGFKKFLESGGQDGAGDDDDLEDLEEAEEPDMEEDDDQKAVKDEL

U-87 MG [6] = experiment: Cytotoxicity against human U87MG cells assessed as inhibition of cell proliferation at <IC50 measured after 72 hrs by MTT assay relative to control; type: functional, U-87MG ATCC

Row | Compound | IC50 [1] | IC50 (U-87 MG [2]) | IC50 (A 172) | IC50 [3] | inhibition (INH) (U-87 MG [4]) | inhibition [5] | inhibition (INH) (U-87 MG [6])
1 | N#Cc1ccc(/C=C/C(=O)c2ccc(O)cc2)cc1 | 0.74 µM | 15.1 µM | 20 µM | 12.8 µM | >50% | – | –
2 | CCN(CC)S(=O)(=O)c1ccc(C(=O)/C=C/c2cccc(O)c2)cc1 | 1.29 µM | 40.7 µM | 31.2 µM | 19.2 µM | >50% | – | –
3 | N#Cc1cccc(/C=C/C(=O)c2cnccn2)c1 | > 500 µM | – | – | – | – | inactive | –
4 | N#Cc1ccc(/C=C/C(=O)c2ccc(O)c(F)c2)cc1 | 0.21 µM | 29 µM | 28.4 µM | 15.8 µM | – | – | >50%
5 | COC(=O)c1cccc(/C=C/C(=O)c2ccc(O)c(C(F)(F)F)c2)c1 | 0.49 µM | 11.6 µM | 35 µM | 10.3 µM | >50% | – | –
6 | N#Cc1cccc(/C=C/C(=O)c2ccc(S(=O)(=O)Nc3ccccc3)cc2)c1 | 1.11 µM | 48.5 µM | 28.9 µM | 18.7 µM | – | – | >50%
7 | CCCCN(CCCC)S(=O)(=O)c1ccc(C(=O)/C=C/c2cccc(C#N)c2)cc1 | 1.34 µM | 17 µM | 67.3 µM | 15.5 µM | – | – | >50%
8 | COC(=O)c1cccc(/C=C/C(=O)c2ccc(CO)c(Br)c2)c1 | 0.13 µM | 13.6 µM | 20.6 µM | 17.2 µM | >50% | – | –
9 | O=C(/C=C/c1ccc(Br)cc1)c1cccc(O)c1 | 0.4 µM | 76.3 µM | 67.8 µM | 26.2 µM | >50% | – | –
10 | CCCN(CCC)S(=O)(=O)c1ccc(C(=O)/C=C/c2cccc(C#N)c2)cc1 | 0.82 µM | 25.6 µM | 35 µM | 26.6 µM | – | – | >50%
11 | COC(=O)c1cccc(/C=C/C(=O)c2ccc(O)cc2)c1 | 0.4 µM | 28.8 µM | 32.3 µM | 30.6 µM | – | – | >50%
12 | O=C(/C=C/c1ccc(B(O)O)cc1)c1ccccc1 | 1.25 µM | 31.2 µM | 32.1 µM | 22.9 µM | – | – | >50%
13 | N#Cc1ccc(/C=C/C(=O)c2ccc(O)c(C(F)(F)F)c2)cc1 | 1.11 µM | 26.4 µM | 33.7 µM | 10.4 µM | – | – | >50%
14 | O=C(/C=C/c1ccc(-n2cnc3ccccc32)cc1)c1cccc(O)c1 | 0.23 µM | 10.8 µM | 10.7 µM | 9.9 µM | – | – | >50%
15 | N#Cc1cccc(/C=C/C(=O)c2ccc(B(O)O)cc2)c1 | 0.83 µM | 24.3 µM | 20.2 µM | 13 µM | – | – | >50%
